In ChEMBL document CHEMBL5500351, “Active site-directed probes targeting dipeptidyl peptidases 8 and 9” (Eur J Med Chem, 2024):

Key:
[1] = species on record: Homo sapiens; assay: Selectivity index, ratio of IC50 for inhibition of human DPP8 expressed in baculovirus using Ala-Pro-7-amino-4-trifluormethylcoumarin as substrate to IC50 for inhibition of human DPP9 expressed in baculovirus using Gly-Pro-AMC as substrate
Outline: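 Ratio of IC50 against recombinant human DPP8 to IC50 against recombinant human DPP9, i.e. IC50(DPP8)/IC50(DPP9). Each IC50 is the mean of 3 independent measurements ± standard deviation.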

[2] = biological target: Dipeptidyl peptidase 4 (Homo sapiens, UniProt P27487); assay: Inhibition of human DPP4
Chain of Dipeptidyl peptidase 4 (P27487 whole entry): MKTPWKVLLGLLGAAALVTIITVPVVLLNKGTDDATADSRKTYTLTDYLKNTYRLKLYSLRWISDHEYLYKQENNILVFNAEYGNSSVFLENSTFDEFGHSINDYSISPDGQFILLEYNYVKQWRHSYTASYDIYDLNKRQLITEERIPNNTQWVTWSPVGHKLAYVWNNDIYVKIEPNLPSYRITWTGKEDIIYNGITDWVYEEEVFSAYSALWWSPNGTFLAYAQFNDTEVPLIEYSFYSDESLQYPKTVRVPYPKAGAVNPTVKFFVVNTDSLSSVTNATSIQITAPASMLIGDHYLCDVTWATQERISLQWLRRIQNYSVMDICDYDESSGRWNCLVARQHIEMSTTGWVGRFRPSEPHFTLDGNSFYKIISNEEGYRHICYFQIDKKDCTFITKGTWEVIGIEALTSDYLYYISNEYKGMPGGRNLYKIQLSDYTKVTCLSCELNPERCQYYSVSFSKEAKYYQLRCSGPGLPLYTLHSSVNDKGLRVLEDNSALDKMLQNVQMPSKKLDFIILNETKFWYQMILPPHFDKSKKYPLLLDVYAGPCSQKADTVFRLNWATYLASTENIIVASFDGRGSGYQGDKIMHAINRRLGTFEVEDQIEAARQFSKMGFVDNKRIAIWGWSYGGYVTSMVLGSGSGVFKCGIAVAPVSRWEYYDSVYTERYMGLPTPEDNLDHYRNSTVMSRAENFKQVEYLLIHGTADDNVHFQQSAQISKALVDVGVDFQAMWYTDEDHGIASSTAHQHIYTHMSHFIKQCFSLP
Outline: (§1)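 IC50 reported as the mean ± standard deviation of three independent determinations against each protease.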

[3] = biological target: Dipeptidyl peptidase 2 (Homo sapiens, UniProt Q9UHL4); assay: Inhibition of recombinant human DPP2; outline: as §1
[4] = biological target: T1, Prolyl endopeptidase FAP (Homo sapiens, UniProt Q12884); assay: Inhibition of recombinant human FAP; outline: as §1
T1 sequence (Q12884 whole entry): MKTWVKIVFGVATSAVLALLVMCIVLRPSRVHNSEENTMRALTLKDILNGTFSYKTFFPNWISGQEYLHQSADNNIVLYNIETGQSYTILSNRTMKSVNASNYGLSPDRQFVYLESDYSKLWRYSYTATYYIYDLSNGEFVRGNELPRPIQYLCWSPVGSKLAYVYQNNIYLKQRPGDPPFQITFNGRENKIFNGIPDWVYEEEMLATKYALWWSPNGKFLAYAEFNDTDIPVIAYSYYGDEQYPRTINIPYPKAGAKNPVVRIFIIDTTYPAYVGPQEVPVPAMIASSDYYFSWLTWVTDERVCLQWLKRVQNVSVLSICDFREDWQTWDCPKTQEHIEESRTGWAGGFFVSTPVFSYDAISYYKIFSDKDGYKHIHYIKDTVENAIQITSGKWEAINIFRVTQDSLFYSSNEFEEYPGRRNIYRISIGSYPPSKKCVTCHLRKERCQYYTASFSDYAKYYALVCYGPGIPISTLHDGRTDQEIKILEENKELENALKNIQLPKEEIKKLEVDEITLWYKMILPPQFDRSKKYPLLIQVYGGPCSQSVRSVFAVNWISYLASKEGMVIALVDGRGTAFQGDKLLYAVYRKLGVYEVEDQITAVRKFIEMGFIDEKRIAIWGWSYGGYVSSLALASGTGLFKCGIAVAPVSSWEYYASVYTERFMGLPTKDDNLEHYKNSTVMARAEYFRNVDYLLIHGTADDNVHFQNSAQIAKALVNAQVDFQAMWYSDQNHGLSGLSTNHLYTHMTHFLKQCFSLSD

[5] = biological target: T2, Prolyl endopeptidase (Homo sapiens, UniProt P48147); assay: Inhibition of recombinant human PREP; outline: as §1
T2 sequence (P48147 whole entry): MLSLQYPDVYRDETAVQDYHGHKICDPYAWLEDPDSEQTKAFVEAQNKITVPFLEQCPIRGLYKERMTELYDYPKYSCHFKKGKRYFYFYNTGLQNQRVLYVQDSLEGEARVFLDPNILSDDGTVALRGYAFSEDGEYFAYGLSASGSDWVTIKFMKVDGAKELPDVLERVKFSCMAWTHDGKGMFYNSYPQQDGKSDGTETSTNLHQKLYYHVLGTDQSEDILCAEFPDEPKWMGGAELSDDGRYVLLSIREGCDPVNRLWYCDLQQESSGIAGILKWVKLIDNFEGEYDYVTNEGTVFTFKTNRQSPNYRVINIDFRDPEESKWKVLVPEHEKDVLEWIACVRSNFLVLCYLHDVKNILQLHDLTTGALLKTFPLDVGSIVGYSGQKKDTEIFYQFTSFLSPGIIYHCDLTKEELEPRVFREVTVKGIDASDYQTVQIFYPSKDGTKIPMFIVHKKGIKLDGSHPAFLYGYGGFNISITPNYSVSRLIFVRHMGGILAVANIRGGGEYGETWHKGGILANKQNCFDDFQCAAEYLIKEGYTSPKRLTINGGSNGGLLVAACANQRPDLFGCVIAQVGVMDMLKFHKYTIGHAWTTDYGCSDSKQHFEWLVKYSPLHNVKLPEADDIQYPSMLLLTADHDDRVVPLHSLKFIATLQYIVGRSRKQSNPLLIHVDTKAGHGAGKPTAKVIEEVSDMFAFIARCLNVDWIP

[6] = species on record: Homo sapiens; assay: Selectivity index, ratio of IC50 for inhibition of human DPP8 expressed in baculovirus-infected Sf9 cells to IC50 for inhibition of human DPP9
Outline: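 Selectivity is computed as IC50(DPP8)/IC50(DPP9). Each IC50 was measured against recombinant human DPP8 or DPP9 and is the mean of three independent measurements ± standard deviation.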

SMILES | Ratio IC50 [1] | IC50 [2] [µM] | IC50 [3] [µM] | IC50 [4] [µM] | IC50 [5] [µM] | Ratio IC50 [6]
CC(C)[C@H](N)C(=O)N1CCC[C@H]1B(O)O | 3 |  |  |  |  | 
O=C(CCCCC1SCC2NC(=O)NC21)NCCOCCOC(=O)NC12CC3CC(CC(NCC(=O)N4Cc5cc(F)c(F)cc5C4)(C3)C1)C2 (stereo unspecified) |  | > 10 | > 5 | > 10 | > 10 | 
O=C(NC12CC3CC(CC(NCC(=O)N4Cc5ccc(F)cc5C4)(C3)C1)C2)OCCOCCNc1ccc([N+](=O)[O-])c2nonc12 |  | 0.44 | > 5 | > 10 | > 10 | 
CN(C)c1cccc2c(S(=O)(=O)NCCOCCOC(=O)NC34CC5CC(CC(NCC(=O)N6Cc7ccc(F)cc7C6)(C5)C3)C4)cccc12 |  | > 10 | > 5 | > 10 | > 10 | 
O=C(CCCCC1SCC2NC(=O)NC21)NCCOCCNC(=O)NC12CC3CC(CC(NCC(=O)N4Cc5cc(F)c(F)cc5C4)(C3)C1)C2 (stereo unspecified) |  | > 10 | > 5 | > 10 | > 10 | 
CC[N+]1=C(/C=C/C=C2/N(CCCCCC(=O)NC34CC5CC(CC(NCC(=O)N6Cc7cc(F)c(F)cc7C6)(C5)C3)C4)c3ccc(S(=O)(=O)O)cc3C2(C)C)C(C)(C)c2cc(S(=O)(=O)[O-])ccc21 |  | > 10 | > 5 | > 10 | > 10 | 
CN(C)c1cccc2c(S(=O)(=O)NCCOCCOC(=O)NC34CC5CC(CC(NCC(=O)N6Cc7cc(F)c(F)cc7C6)(C5)C3)C4)cccc12 |  | > 10 | > 5 | > 10 | > 10 | 
O=C(CCCCC1SCC2NC(=O)NC21)NCCOCCOCCNC(=O)NC12CC3CC(CC(NCC(=O)N4Cc5ccc(F)cc5C4)(C3)C1)C2 (stereo unspecified) |  | > 10 | > 5 | > 10 | > 10 | 
O=C(CCCCC1SCC2NC(=O)NC21)NCCOCCOCCNC(=O)NC12CC3CC(CC(NCC(=O)N4Cc5cc(F)c(F)cc5C4)(C3)C1)C2 (stereo unspecified) |  | > 10 | > 5 | > 10 | > 10 | 
O=C(CCCCC1SCC2NC(=O)NC21)NCCOCCOC(=O)NC12CC3CC(CC(NCC(=O)N4Cc5ccc(F)cc5C4)(C3)C1)C2 (stereo unspecified) |  | > 10 | > 5 | > 10 | > 10 | 
N[C@@H](CC(=O)N1CCN(C(c2ccc(F)cc2)c2ccc(F)cc2)CC1)C(=O)N1Cc2ccccc2C1 |  |  |  |  |  | 4
O=C(NC12CC3CC(CC(NCC(=O)N4Cc5cc(F)c(F)cc5C4)(C3)C1)C2)OCCOCCNc1ccc([N+](=O)[O-])c2nonc12 |  | 1.7 | > 5 | > 10 | > 10 | 
O=C(CCCCC1SCC2NC(=O)NC21)NCCOCCNC(=O)NC12CC3CC(CC(NCC(=O)N4Cc5ccc(F)cc5C4)(C3)C1)C2 (stereo unspecified) |  | > 10 | > 5 | > 10 | > 10 | 
